Shown are actives, neighbours in structure and some others; about 2.9% of the full set was active somewhere.
H9c2 TAG inh: reduces triacylglycerol accumulation in H9c2 cells; Nile Red lipid (TAG) fluorescence; cells loaded with 200 µM oleic acid; inhibition, % at 12.5 µM; hit rate 0.66% among 230,000; AID 651582;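 active = pattern-corrected inhibition of lipid staining of at least 50% with the nuclear-stain viability signal not falling by more than 50%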;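 note: 0% = DMSO wells and 100% = triacsin C control wells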
Efflux pump mplx: antifungal efflux pump inhibition, Nile Red retention. S. cerevisiae Candida pump triplex. inhibition, % at 10 µM. hit rate 0.44% among 330,000;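 active = plate passing quality check with inhibition over a set limit, or well fluorescence over plate mean plus 4 SD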;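 note: Nile Red retained in pooled yeast measured as flow cytometry median fluorescence; 0% = buffer negative control and 100% = Enniatin B positive control; higher means more Nile Red kept so more efflux inhibition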
Calb FLC: affects C. albicans growth with fluconazole. C. albicans CaCi-2 + fluconazole, Alamar Blue growth, 48 h. growth inhibition, % (test concentration not listed). hit rate 0.57% among 300,000. AID 1979;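 active = growth inhibition above about 58% in most replicates, limit read from the data, passing the limit was not always enough; inconclusive = exactly half the replicates above a set limit; inactive = most replicates below a set limit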;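 note: all wells also contain fluconazole at 8 µg/ml as a sub-toxic cotreatment; 0% = median of DMSO wells and 100% = median of geldanamycin control wells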
GalR3 antag: antagonists of human GalR3. O60755. HEK293 GalR3-CNG cAMP membrane potential fluorescence; galR3 body fused to GalR1 C-terminus. inhibition, % at 3 µM. hit rate 0.44% among 360,000. AID 651719;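 active = inhibition above the screen-wide average plus 3 SD, cut at about 13% in these data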;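 note: forskolin and galanin both at EC90 stimulate the cells; cAMP rise reported by CNG channel membrane potential dye signal; 0% = forskolin plus galanin with DMSO and 100% = forskolin alone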
Target sequence (O60755 1-299 limits assumed): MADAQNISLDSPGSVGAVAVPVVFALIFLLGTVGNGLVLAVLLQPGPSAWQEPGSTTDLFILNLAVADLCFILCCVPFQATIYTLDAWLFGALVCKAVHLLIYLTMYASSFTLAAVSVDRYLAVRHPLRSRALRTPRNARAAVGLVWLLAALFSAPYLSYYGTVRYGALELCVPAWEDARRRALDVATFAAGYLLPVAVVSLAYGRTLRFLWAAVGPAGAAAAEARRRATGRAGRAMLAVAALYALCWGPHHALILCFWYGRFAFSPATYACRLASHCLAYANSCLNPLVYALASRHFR
MC4R antag cAMP: antagonists of human melanocortin 4 receptor (MC4R) | P32245 | inhibition, % at 6.5 µM | hit rate 0.48% among 360,000 | MC4R-expressing cells, MTII-stimulated cAMP, LANCE TR-FRET | AID 540295;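 active = inhibition above its plate's cutoff, the mean of tested wells on that plate plus 3 SD, cut at about 29% in these data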;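 note: 0% = Melanotan II alone and 100% = Melanotan II plus saturating MCL0020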
Target sequence (P32245 whole entry, looked up): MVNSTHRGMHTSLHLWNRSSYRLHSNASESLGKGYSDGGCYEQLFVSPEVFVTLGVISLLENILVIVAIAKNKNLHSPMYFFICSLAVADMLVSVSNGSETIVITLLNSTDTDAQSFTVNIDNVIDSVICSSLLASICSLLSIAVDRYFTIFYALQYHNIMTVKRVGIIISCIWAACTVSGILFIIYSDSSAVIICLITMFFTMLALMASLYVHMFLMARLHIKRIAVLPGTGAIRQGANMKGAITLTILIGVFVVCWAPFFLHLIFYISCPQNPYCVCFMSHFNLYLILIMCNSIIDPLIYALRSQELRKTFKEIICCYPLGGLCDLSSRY
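material = U2OS cells stably expressing human melanocortin 4 receptor (MC4R) | also added = Melanotan II challenge | dosing = single nominal compound dose of 6.5 µM | detection = TR-FRET with Eu-cAMP and labeled anti-cAMP, 671 nm | replication = singlicate | timing = compound 30 min, challenge 1 h, detection 1 h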
MC4R ag barr: human MC4R agonism via beta-arrestin; U2OS MC4R beta-arrestin complementation, luminescence; percent of melanotan II response, DMSO zero; activation, % at 8.9 µM; hit rate 0.98% among 360,000; AID 540308;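 active = activation above a per-plate cutoff, the mean activation of sample wells on that plate plus 3 SD, cut at about 8% in these data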
MC4R barr conf: human MC4R beta-arrestin agonism confirmation | shares compounds with MC4R ag barr | U2OS MC4R beta-arrestin recruitment, luminescence; scaled DMSO 0%, Melanotan II 100% | activation, % at 8.9 µM | hit rate 31% among 2,400 | AID 602192;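 active = mean activation across replicates above the hit cutoff set in the earlier primary screen, cut at about 8% in these data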
MOR DOR agonist: counter-screen for MC4R agonists: agonists of mu-delta opioid heterodimer; U2OS PathHunter beta-arrestin, beta-gal luminescence; percent of deltorphin B response, DMSO zero; activation, % at 9.2 µM; shares compounds with MC4R ag barr; hit rate 5.8% among 2,400; AID 602194;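 active = mean activation across replicates exceeds the hit threshold derived in the earlier primary screen, cut at about 18% in these data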;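 note: 100% = deltorphin B at 0.9 µM final and 0% = DMSO alone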
* = called active by the depositor; ? = inconclusive; . = not tested or not shown.

SMILES | H9c2 TAG inh | Efflux pump mplx | Calb FLC | GalR3 antag | MC4R antag cAMP | MC4R ag barr | MC4R barr conf | MOR DOR agonist
CCOc1ccccc1NC(=O)c1ccc2[nH]c(C)c(C)c2c1 | . | 0 | -3 | -11 | 11 | 12* | 1 | 8
O=C1c2ccccc2C(c2nnnn2-c2ccc3c(c2)OCCO3)N1Cc1cccc(F)c1 (stereo not given) | . | . | . | -5 | . | . | . | .
CC(=O)NC(=S)NNC(=O)CCc1ccccc1 | -14 | 0 | -15 | -3 | 4 | -1 | . | .
CCOC(=O)C1(C)CCCCCN1C(=O)c1ccc(OC)c(C(F)(F)F)c1 (stereo not given) | -13 | . | . | -2 | 13 | 10* | 3 | 5
O=C(CSc1ncnc2c1cnn2-c1ccccc1)Nc1ccccc1 | . | 0 | 5 | -2 | 14 | 18* | 5 | 5
CCn1c2ccccc2c2cc(NC(=O)COC(=O)c3ccccc3F)ccc21 | . | 0 | -1 | 0 | 12 | 9.8* | 3 | 4
NC(=O)NOCc1ccccc1 | 26 | 0 | -4 | -6 | -4 | -2 | . | .
COc1ccc(/C=N/Nc2ccc(C(F)(F)F)cc2[N+](=O)[O-])cc1O | . | 0 | 27 | -6 | -8 | 20* | 4 | 4
CN(CCc1ccccc1)C(C(=O)Nc1ccc2c(c1)OCCO2)c1ccnc2ccccc12 (stereo not given) | . | . | . | -8 | . | . | . | .
O=C(Nc1ccc(OCc2ccccc2)cc1)c1ccccc1 | . | 0 | -22 | -9 | 1 | 1 | . | .
CCOC(=O)c1cc(-c2ccccc2)sc1NC(=O)CSc1nnc(N)s1 | 1 | 0 | 7 | -2 | 23 | 11* | 3 | 7
CC(=O)c1ccc(Cc2ccc(C(C)=O)s2)s1 | 7 | . | . | -3 | 0 | 11* | 12* | 2
Cc1nc(NC(=O)CSc2nncs2)c(Cl)cc1Cl | 1 | 0 | -1 | -5 | 4 | -3 | . | .
CCOC(=O)C1=C(C(=O)OCC)C2N(Cc3ccc(C#N)cc3)c3ccccc3[C@@]23C[C@@H](C(=O)OC)N(S(=O)(=O)c2ccc(OC)cc2)C3=N1 (stereo not given in full) | . | . | . | -1 | . | . | . | .
COc1cccc(C(=O)Nc2nnc(-c3ccccc3)s2)c1OC | 3 | 0 | 14 | . | 0 | 0 | . | .
CCN1CCN(Cc2ccc(NC(=O)c3cc(NC(=O)c4ccno4)cc(OC)c3)cc2C(F)(F)F)CC1 | 24 | 0 | 8 | -7 | -11 | 0 | . | .
O=C(NC(=S)NNC(=O)c1ccccc1O)c1ccccc1 | . | 0 | 21 | -5 | 8 | -2 | . | .
Cc1cccc2cc3c(NC(=O)c4ccccn4)nn(C)c3nc12 | 10 | 0 | 2 | -2 | -3 | 13* | 2 | 4
COC(=O)c1ccccc1NC(=O)COC(=O)/C=C/c1cccs1 | -9 | 0 | . | -1 | 4 | 20* | 4 | 2
Cc1ccc(S(=O)(=O)N2CCN(C(=O)c3cc4c(s3)CCCC4)CC2)c(C)c1 | -23 | 0 | . | 1 | 4 | 1 | . | .
COc1ccccc1NC(=O)COC(=O)c1ccc2c(c1)OCCO2 | -15 | 0 | . | -6 | 9 | 19* | 3 | 3
O=C(COc1ccc2ccccc2c1)Nc1nc2ccccc2[nH]1 | 0 | 0 | . | -6 | 2 | 10* | 0 | 6
COC(=O)c1ccc2nc(-c3ccc(C#N)cc3)c(Cc3cccc(Cl)c3)n2c1 | . | . | . | -2 | . | . | . | .
C[C@H]1[C@H](c2ccccc2)Oc2cccc(NCCc3ccccc3)c2S(=O)(=O)N1Cc1ccc(F)cc1 | . | . | . | 1 | . | . | . | .
CCCC(=O)Nc1ccc(-c2csc(N/N=C\c3ccncc3)n2)cc1 | 25 | 0 | -7 | -1 | 11 | 19* | 3 | 8
SMILES | H9c2 TAG inh | Efflux pump mplx | Calb FLC | GalR3 antag | MC4R antag cAMP | MC4R ag barr | MC4R barr conf | MOR DOR agonist
COc1ccc(-c2nc(C#N)c(NCc3ccccc3Cl)o2)cc1OC | . | 0 | -5 | 9 | -12 | 13* | 8 | 5
COc1ccccc1-c1ccc([C@@H]2C[C@H]3[C@H](CON3C)CN2CC2CCCCC2)cc1 | . | . | . | -4 | . | . | . | .
Cc1cc(F)cc(-c2cc(C(=O)NCc3cccc(Cl)c3)[nH]n2)c1 | -11 | . | . | 1 | 19 | 13* | 2 | 7
CN(C(=O)CSc1nnc(-c2ccccc2)n1C)C1CCS(=O)(=O)C1 (stereo not given) | -4 | 0 | 6 | 0 | 1 | -3 | . | .
CN1C(=O)[C@H]2[C@@H](c3ccc(C(F)(F)F)cc3)N[C@]3(CCCN(Cc4ccc(Cl)cc4)C3=O)[C@H]2C1=O | -11 | . | . | -4 | 16 | 9.7* | -3 | 2
Fc1ccc(-c2ccc3c(c2)C2CC3CCN2Cc2ccc3c(c2)OCO3)cc1 (stereo not given) | -23 | . | . | -4 | 0 | 1 | . | .
COc1cc(NC(=O)c2cccc([N+](=O)[O-])c2)ccc1NC(=O)c1cc2ccccc2o1 | . | 0 | 0 | -11 | -1 | 2 | . | .
O=C(/C=C/c1cc2ccccc2o1)c1ccccc1O | -1 | 0 | -2 | 1 | 20 | 15* | 2 | 3
COc1ccc(/C=C2\CCc3ccccc3C2=O)cc1O | . | 0 | -3 | -2 | -24 | -1 | . | .
O=C(CCCCn1c(=O)c2ccccc2n(Cc2ccc(F)cc2Cl)c1=O)NCc1ccco1 | -4 | 0 | 0 | -6 | 5 | 11* | 1 | 4
O=C(N[C@H](C(=O)N1CCC[C@H]1C(=O)NC1CCCC1)C1CCCCC1)c1ccccc1 | . | . | . | -6 | . | . | . | .
c1cncc(CSc2nnc3ccc(-c4cccs4)nn23)c1 | 4 | 0 | 13 | 4 | 2 | 0 | . | .
C/C(=N\NC(=O)Nc1ccccc1)c1ccc2ccccc2c1 | . | -1 | -9 | -7 | 0 | 21* | 4 | 6
CCCCCc1c2c(cc(O)c1C(=O)O)OC(=O)c1cc(C(=O)CCCC)c(OC)cc1O2 | . | 0 | . | 1 | 19 | 7 | . | .
CCOC(=O)CN1CCCc2nc(-c3ccc(OC)cc3)ccc21 | . | . | . | 0 | . | . | . | .
COc1ccc(OC)c(NC(=O)C2(C)CCN2Cc2ccccc2Cl)c1 (stereo not given) | -8 | . | . | -6 | 5 | -2 | . | .
COc1ccc(CC(=O)Nc2ccc(-c3noc(-c4ccccc4OC)n3)cc2)cc1 | . | 0 | 0 | -5 | 0 | 16* | 24* | 14
COCCCn1c(=O)/c(=C\c2ccc(OC(F)F)c(OC)c2)s/c1=C(/C#N)C(N)=O | 14 | 0 | -2 | -5 | -4 | 12* | 6 | 15
CC1(C)CC(N=c2cc(-c3ccccc3)oc3ccc(Cl)cc23)CC(C)(C)N1 | 128 | . | 16 | -11 | 14 | 24* | 6 | 10
